Sampled rows, rich in hits. Any-hit rate of the full collection: about 3%.
ROMK primary – ROMK potassium channel modulators, primary screen, cell-based, thallium flux, MLSMR library; ATP-sensitive inward rectifier potassium channel 1 (Homo sapiens), P48048; Tet-inducible ROMK, thallium flux fluorescence; actives lie on both sides; B-score at 10 µM; 130,000 compounds, 2% hits; AID 1918, 2009;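 active = signal ratio slope over the read window, or its plate-corrected B-score, at least 3 SD from the plate mean, either direction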;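 note: B-score of the F/F0 ratio slope over 7 to 12 s after thallium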
Target sequence (P48048 whole entry, looked up): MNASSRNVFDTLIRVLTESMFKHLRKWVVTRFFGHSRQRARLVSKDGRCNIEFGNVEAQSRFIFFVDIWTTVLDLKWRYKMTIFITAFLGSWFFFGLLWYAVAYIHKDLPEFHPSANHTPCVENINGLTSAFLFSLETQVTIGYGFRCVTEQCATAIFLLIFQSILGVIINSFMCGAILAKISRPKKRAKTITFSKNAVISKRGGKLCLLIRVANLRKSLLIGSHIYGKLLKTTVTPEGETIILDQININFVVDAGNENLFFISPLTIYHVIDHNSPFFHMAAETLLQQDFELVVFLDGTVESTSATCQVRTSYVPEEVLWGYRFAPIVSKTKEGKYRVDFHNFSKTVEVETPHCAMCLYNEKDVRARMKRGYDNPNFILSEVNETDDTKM
Rad51 HR inh – human RAD51 strand exchange inhibitors, primary screen, biochemical, fluorescence. hRad51 DNA strand exchange, fluorescence dequenching. inhibition, % at 10 µM. 200,000 compounds, 0.085% hits;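 active = inhibition above 40% at the single screening dose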;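 note: 0% = DMSO control wells and 100% = blanks with heterologous ssDNA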
Target sequence (Q06609 whole entry, looked up): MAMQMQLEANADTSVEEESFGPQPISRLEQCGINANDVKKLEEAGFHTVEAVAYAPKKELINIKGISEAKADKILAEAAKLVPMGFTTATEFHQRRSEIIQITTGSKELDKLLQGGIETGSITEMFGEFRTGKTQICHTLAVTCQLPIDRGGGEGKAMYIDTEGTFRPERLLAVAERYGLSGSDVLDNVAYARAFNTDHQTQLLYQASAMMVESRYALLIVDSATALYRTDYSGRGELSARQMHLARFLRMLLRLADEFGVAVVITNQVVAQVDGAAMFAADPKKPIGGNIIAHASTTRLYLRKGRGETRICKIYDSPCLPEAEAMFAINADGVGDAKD
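Test system: preformed human Rad51 ssDNA filaments; also added: Donor/quencher-labelled 47-bp dsDNA substrate; doses: 10 µM final, single point; times: 37 °C 15-min filament assembly, 30-min compound preincubation, 15-min exchange; detection: FRET fluorescence dequenching, excitation 485 nm, emission 520 nm; read-out basis: Fluorescence-based percent inhibition, control- and blank-normalised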
PKD1 inh – inhibitors of human PKD1 kinase, biochemical, fluorescence polarization. PKD1 kinase fluorescence polarization assay. inhibition, % (concentration not given with the values). 200,000 compounds, 0.056% hits. AID 797, 2007; in the data active = inhibition above about 50%
KCC2 mod – KCC2 cotransporter modulators, thallium flux, primary screen, cell-based, HEK293 KCC2, FluoZin-2 fluorescence, MLSMR; Solute carrier family 12 member 5 (Homo sapiens), Q9H2X9; 190,000 compounds, 2.2% hits; KCC2 cells, thallium flux FluoZin-2 fluorescence; AID 1456, 2008; B-score of Tl+ flux slope (higher = more flux/activation; lower = inhibition) at 10 µM;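 active = thallium flux slope and its plate-corrected score both differing from the plate sample mean at a set confidence after two filtering rounds, in either direction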;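 note: slope of fluorescence scaled to starting intensity during 10 to 20 s after thallium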
KCC2 sec1 – KCC2 modulators in sodium-free buffer, confirmation, cell-based, HEK293 KCC2, thallium flux, secondary assay; shares compounds with KCC2 mod; FluoZin2 fluorescence; stronger effect = higher value; normalised thallium flux (F/F0 slope) at 10 µM; 3,700 compounds, 15% hits; AID 1713, 2009;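 active = thallium flux slope above the same plate's solvent-only control mean plus 3 SD; inconclusive = the two replicate wells disagree; inactive = no significant difference from solvent-only control wells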
KCC2 bumet counter – thallium flux persisting under bumetanide in KCC2 cells, confirmation, counter-screen for KCC2 modulator project, cell-based, HEK293 KCC2, FluoZin2, secondary assay 3; shares compounds with KCC2 mod; HEK293-KCC2 + bumetanide/ouabain; stronger effect = higher value; normalized thallium flux at 10 µM; 3,700 compounds, 49% hits;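 active = thallium entry rate above the same plate's blocked-transporter control wells by more than 3 SD; inconclusive = the two repeat wells disagree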;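 note: raw slope of fluorescence over initial fluorescence between 10 and 20 s after thallium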
KCC2 sec2 – KCC2 modulators without ouabain present, confirmation, cell-based, HEK293 KCC2, thallium flux, FluoZin2, secondary assay 2; shares compounds with KCC2 mod; thallium flux FluoZin2 fluorescence; actives lie on both sides; F/F0 rise rate, 10–20 s post-thallium; normalized thallium flux at 10 µM; 3,700 compounds, 23% hits; AID 1715, 2009;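 active = thallium flux slope more than 3 SD above or below the plate's solvent-only control mean, mostly below; inconclusive = the two repeat wells disagreed; inactive = no significant shift from solvent-only controls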;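 note: raw slope with 0.1% DMSO as baseline and bumetanide as block control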
HEK counter1 – thallium flux modulation in parental HEK cells, confirmation, counter-screen for KCC2 modulator project, cell-based, counterscreen 1. thallium flux rate (normalised fluorescence) at 10 µM. shares compounds with KCC2 mod. HEK293 parental cells, thallium flux FluoZin2, ouabain; baseline-ratio fluorescence slope, 10–20 s after thallium. 3,700 compounds, 46% hits;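 active = thallium flux rate significantly above the same plate's solvent-only control wells, beyond their mean plus 3 SD; inconclusive = the two replicate wells gave conflicting results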
KCC2 ouabain – KCC2 inhibitors and activators, ouabain retest, confirmation, HEK-KCC2 cells; shares compounds with KCC2 mod; HEK293-KCC2, thallium flux FluoZin2 fluorescence; bidirectional: low = inhibitor, high = activator; raw Tl+ flux slope (below DMSO = inhibition, above = activation) at 10 µM; 3,700 compounds, 48% hits; AID 1717, 2009;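 active = thallium flux slope beyond 3 SD from same-plate DMSO control mean in most replicates, usually higher, sometimes lower; inconclusive = repeat tests gave conflicting results; inactive = no significant difference from controls in most replicates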;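 note: slope of initial-normalized fluorescence between seconds 10 and 20 after thallium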
HEK293 Tl flux2 – native HEK Tl+ uptake effects, second counter-screen – HEK cells, counterscreen 2, counter-screen for KCC2 modulator project, confirmation | shares compounds with KCC2 mod | HEK293 parental, thallium flux FluoZin-2 fluorescence slope | thallium flux slope at 10 µM | 3,700 compounds, 33% hits | AID 1718, 2009;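 active = thallium flux slope above the same plate's solvent-control mean plus 3 SD in both duplicate wells; inconclusive = duplicate wells that disagreed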;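 note: run without ouabain in cells lacking the KCC2 cotransporter; slope of fluorescence scaled to its starting value between 10 and 20 s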
The depositor's hits bear a star; ? = inconclusive; nt = not tested or not shown.

SMILES	ROMK primary	Rad51 HR inh	PKD1 inh	KCC2 mod	KCC2 sec1	KCC2 bumet counter	KCC2 sec2	HEK counter1	KCC2 ouabain	HEK293 Tl flux2
C/C(=N/NC(N)=S)c1ccc(Br)s1	-1.55	-12.5	-1.0	19.3*	0.0108	0.0324*	0.0307	0.0138*	0.0271	?
CCCCCCCC(=O)NNC(=O)c1c(O)c2ccccc2n(CC)c1=O	0.143	-3.4	-5.7	10.7*	0.00524	0.016*	0.0327	0.0174*	?	0.0185*
O=C(CSc1nnc(-c2ccco2)o1)c1ccc[nH]1	0.033	-0.6	-6.6	-0.149	nt	nt	nt	nt	nt	nt
Cc1ccc(/C=N/NC(=O)c2cccc([N+](=O)[O-])c2)o1	1.12	-3.2	-2.9	5.51*	0.0104	0.0106*	0.0333	0.0121*	0.0227	0.0115
Fc1ccc(/C=N/NC(=S)Nc2ccc(Cl)cc2Cl)cc1	nt	7.5	nt	7.56*	0.00991	0.0179*	0.0299	0.0117*	0.0287*	?
O=C(NC(=S)Nc1ccccc1N1CCCC1)c1cccc(F)c1	-0.0175	0.8	-7.7	39.4*	0.00615	0.0619*	0.0429*	0.0275*	0.046*	0.0277*
CCN1CC=C2C(C#N)=C(N)C(C#N)(C#N)[C@H](c3cccc(OC)c3OC)[C@H]2C1	nt	0.7	-5.2	-0.0128	nt	nt	nt	nt	nt	nt
Cc1cccc(C(=O)Nc2cccc(C(=O)N3CCOCC3)c2)c1	-1.04	nt	-0.7	4.25*	0.0168	0.00465	0.0322	0.00783	0.0177	0.0102
O=C(Nc1ccccc1N1CCCCC1)c1ncoc1-c1ccc(F)cc1	nt	1.6	-2.3	2.14*	0.00858	0.00552	0.0303	0.008	0.0178	0.0115
O=C(O)CCc1cc(I)c(Oc2ccc(O)c(I)c2)c(I)c1	nt	nt	nt	-4.09*	0.00703	?	0.0247*	0.00687	?	0.0103
O=C(NN=C1CCCCCCCCCCC1)c1ccccc1F	0.13	-6.0	3.1	1.58	nt	nt	nt	nt	nt	nt
NC(=S)N=Nc1c(O)n(CCCl)c2ccc(Br)cc12	-0.557	5.0	nt	28.7*	0.0165*	0.0693*	0.0378	0.0301*	0.0418*	0.0147*
CCC(CC)c1nnc(NC(=O)c2cc(-c3ccccc3)nc3ccccc23)s1	0.0488	-3.4	-9.6	0.643	nt	nt	nt	nt	nt	nt
COc1cc2c(cc1OC)CN(CC(=O)Nc1cccc(C)c1)CC2	nt	4.5	-4.7	0.929	nt	nt	nt	nt	nt	nt
CS(=O)(=O)N1CCC(Oc2ccccc2C(=O)NCCCc2cccnc2)CC1	-1.14	-6.5	-6.2	-0.0527	nt	nt	nt	nt	nt	nt
S=c1[nH]nc(-c2cccc(Cl)c2)n1/N=C/c1ccco1	nt	8.6	nt	13.8*	?	0.0207*	0.0381	0.0179*	0.0315*	0.0115
CCOc1ccccc1NS(=O)(=O)c1cccc2nsnc12	-0.405	-1.8	1.7	2.86	nt	nt	nt	nt	nt	nt
Cc1ccc(/C=C/C(=O)OCC(=O)NC(C)C)o1	0.569	6.6	-8.5	0.679	nt	nt	nt	nt	nt	nt
Cc1ccc(OCC(=O)NNC(=S)NC(=O)C(C)(C)C)c(Br)c1	-4.05	-0.5	0.8	49.9*	0.0253*	0.098*	?	0.0683*	0.065*	0.0243*
COC(=O)[C@@]1(Cc2ccc(F)cc2)[C@H]2c3cc(C(=O)N4CCCC4)n(CCO)c3C[C@H]2CN1C(=O)c1ccccc1	-0.611	-4.4	-7.7	-0.702	nt	nt	nt	nt	nt	nt
CCn1nc(C)c(/C=N/NC(=S)Nc2ccc(Cl)cc2Cl)c1C	1.26	nt	-9.1	4.47*	0.00815	0.0105*	0.031	0.0084*	?	?
CCc1ccc(C(=O)/C=C2\Sc3ccccc3NC2=O)cc1	-0.0666	3.3	-12.3	-0.59	nt	nt	nt	nt	nt	nt
COc1cc2nc(=S)n3[nH]c(COc4ccccc4C)nc3c2cc1OC	nt	3.5	-0.7	-9.22*	0.00884	0.00589	0.0294	0.00611*	0.00997*	?
CC12CCC(C(=O)NC3CCCCC3)([C@H](Br)C1=O)C2(C)C (stereo not given in full)	-0.931	1.8	nt	0.0874	nt	nt	nt	nt	nt	nt
O=C(O)C1CCCN(S(=O)(=O)c2ccc(Br)s2)C1 (stereo not given)	0.589	-5.9	5.3	1	nt	nt	nt	nt	nt	nt
SMILES	ROMK primary	Rad51 HR inh	PKD1 inh	KCC2 mod	KCC2 sec1	KCC2 bumet counter	KCC2 sec2	HEK counter1	KCC2 ouabain	HEK293 Tl flux2
CN(CC(=O)Nc1ccccc1-c1ccccc1)Cc1ccccc1Cl	0.623	0.1	-0.1	0.438	nt	nt	nt	nt	nt	nt
CCCCCCC(=O)NNC(=O)c1c(O)c2ccccc2n(CCC)c1=O	-0.116	-7.2	2.4	2.63	nt	nt	nt	nt	nt	nt
Cc1ccccc1N=CC=C1OC(C)(C)C(C)(C)O1	0.0406	7.8	-2.4	-0.642	nt	nt	nt	nt	nt	nt
Cc1cccc(CSC(Nc2ccc(F)cc2)=C(C#N)C#N)c1	-0.166	-1.8	-6.0	-5.01*	0.0073	0.00636	0.0291	0.00565*	0.0588*	0.0103
O=C(CCSc1ccccc1)NCCSCc1ccccc1	nt	-2.2	-6.3	-3.53*	?	0.00387	0.0215*	?	0.0133*	?
COc1ccc(-c2noc(CN3CCCC(OCc4ccccn4)C3)n2)cc1 (stereo not given)	nt	-4.0	nt	-1.19	nt	nt	nt	nt	nt	nt
O=C(CCCN1C(=O)c2ccccc2C1=O)Nc1nnc(C2CC2)s1	0.47	1.6	-5.0	-0.839	nt	nt	nt	nt	nt	nt
CC(NC(=S)N1CCN(c2ccccc2)CC1)c1ccccc1 (stereo not given)	nt	7.6	nt	-0.118	nt	nt	nt	nt	nt	nt
COc1ccccc1C1(O)CCN(CC(=O)Nc2nc(-c3ccccc3)cs2)CC1	-0.837	7.8	-7.7	-0.638	nt	nt	nt	nt	nt	nt
CN(c1ccccc1)S(=O)(=O)c1ccc(Cl)c(C(=O)Nc2ccc(N3CCOCC3)cc2)c1	-0.616	-11.5	-0.1	-2.71*	0.00602	0.00617	0.029	0.00637	0.0173	0.00942
CCCCCCCC(=O)NNC(=O)c1c(O)c2ccccc2n(CCC)c1=O	nt	nt	-0.3	nt	nt	nt	nt	nt	nt	nt
